In PMC2897705 (Biochemistry, 2010):
One block for each compound: values may come before it.

Columns and labels:
Type in all cases: biochemical
LRRK2 [1] = target: T1, LRRK2 (Mus musculus, UniProt Q5S006); experiment: Radiometric TLC assay of LRRK2-catalyzed GTP hydrolysis; conditions: for Ki: read-out: apparent dissociation constant Ki,app
In short: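 LRRK2 purified from BAC-transgenic mouse brain (30 nM) starts GTP hydrolysis with GTP plus [α-33P]-GTP. Runs are in triplicate, 20 min at room temperature, stopped with 20 mM EDTA. [α-33P]-GDP is resolved on PEI-cellulose TLC (0.5 M KH2PO4, pH 3.4) and counted by scintillation. Initial velocities versus [GTP] are fitted to Michaelis–Menten.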

LRRK2 [2] = target: T1, LRRK2; experiment: Radiometric assay of LRRK2-catalyzed LRRKtide phosphorylation; conditions: for effect of nucleotide on kinase activity: LRRKtide phosphorylation, data not shown
LRRK2 [3] = target: T1, LRRK2; experiment: TR-FRET assay of LRRK2-catalyzed PLK-peptide phosphorylation
In short: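 Mouse-brain-derived LRRK2 (4 nM) phosphorylates PLK-peptide (RRRSLLE) with varied ATP. Runs are in duplicate, 4 h at room temperature, stopped with 10 mM EDTA, then 2 h with 2 nM Eu-anti-phospho-PLK before the TR-FRET read. For inhibitor studies, ATP is varied at 100 nM PLK-peptide with test compound 0–16.7 µM. Initial velocities are fitted by nonlinear least squares.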

[4] = 200 µM GTP, 0.5 mM ADP, 0.5 mM ATP or 1 µM PLK

T1 sequence (Q5S006 whole entry): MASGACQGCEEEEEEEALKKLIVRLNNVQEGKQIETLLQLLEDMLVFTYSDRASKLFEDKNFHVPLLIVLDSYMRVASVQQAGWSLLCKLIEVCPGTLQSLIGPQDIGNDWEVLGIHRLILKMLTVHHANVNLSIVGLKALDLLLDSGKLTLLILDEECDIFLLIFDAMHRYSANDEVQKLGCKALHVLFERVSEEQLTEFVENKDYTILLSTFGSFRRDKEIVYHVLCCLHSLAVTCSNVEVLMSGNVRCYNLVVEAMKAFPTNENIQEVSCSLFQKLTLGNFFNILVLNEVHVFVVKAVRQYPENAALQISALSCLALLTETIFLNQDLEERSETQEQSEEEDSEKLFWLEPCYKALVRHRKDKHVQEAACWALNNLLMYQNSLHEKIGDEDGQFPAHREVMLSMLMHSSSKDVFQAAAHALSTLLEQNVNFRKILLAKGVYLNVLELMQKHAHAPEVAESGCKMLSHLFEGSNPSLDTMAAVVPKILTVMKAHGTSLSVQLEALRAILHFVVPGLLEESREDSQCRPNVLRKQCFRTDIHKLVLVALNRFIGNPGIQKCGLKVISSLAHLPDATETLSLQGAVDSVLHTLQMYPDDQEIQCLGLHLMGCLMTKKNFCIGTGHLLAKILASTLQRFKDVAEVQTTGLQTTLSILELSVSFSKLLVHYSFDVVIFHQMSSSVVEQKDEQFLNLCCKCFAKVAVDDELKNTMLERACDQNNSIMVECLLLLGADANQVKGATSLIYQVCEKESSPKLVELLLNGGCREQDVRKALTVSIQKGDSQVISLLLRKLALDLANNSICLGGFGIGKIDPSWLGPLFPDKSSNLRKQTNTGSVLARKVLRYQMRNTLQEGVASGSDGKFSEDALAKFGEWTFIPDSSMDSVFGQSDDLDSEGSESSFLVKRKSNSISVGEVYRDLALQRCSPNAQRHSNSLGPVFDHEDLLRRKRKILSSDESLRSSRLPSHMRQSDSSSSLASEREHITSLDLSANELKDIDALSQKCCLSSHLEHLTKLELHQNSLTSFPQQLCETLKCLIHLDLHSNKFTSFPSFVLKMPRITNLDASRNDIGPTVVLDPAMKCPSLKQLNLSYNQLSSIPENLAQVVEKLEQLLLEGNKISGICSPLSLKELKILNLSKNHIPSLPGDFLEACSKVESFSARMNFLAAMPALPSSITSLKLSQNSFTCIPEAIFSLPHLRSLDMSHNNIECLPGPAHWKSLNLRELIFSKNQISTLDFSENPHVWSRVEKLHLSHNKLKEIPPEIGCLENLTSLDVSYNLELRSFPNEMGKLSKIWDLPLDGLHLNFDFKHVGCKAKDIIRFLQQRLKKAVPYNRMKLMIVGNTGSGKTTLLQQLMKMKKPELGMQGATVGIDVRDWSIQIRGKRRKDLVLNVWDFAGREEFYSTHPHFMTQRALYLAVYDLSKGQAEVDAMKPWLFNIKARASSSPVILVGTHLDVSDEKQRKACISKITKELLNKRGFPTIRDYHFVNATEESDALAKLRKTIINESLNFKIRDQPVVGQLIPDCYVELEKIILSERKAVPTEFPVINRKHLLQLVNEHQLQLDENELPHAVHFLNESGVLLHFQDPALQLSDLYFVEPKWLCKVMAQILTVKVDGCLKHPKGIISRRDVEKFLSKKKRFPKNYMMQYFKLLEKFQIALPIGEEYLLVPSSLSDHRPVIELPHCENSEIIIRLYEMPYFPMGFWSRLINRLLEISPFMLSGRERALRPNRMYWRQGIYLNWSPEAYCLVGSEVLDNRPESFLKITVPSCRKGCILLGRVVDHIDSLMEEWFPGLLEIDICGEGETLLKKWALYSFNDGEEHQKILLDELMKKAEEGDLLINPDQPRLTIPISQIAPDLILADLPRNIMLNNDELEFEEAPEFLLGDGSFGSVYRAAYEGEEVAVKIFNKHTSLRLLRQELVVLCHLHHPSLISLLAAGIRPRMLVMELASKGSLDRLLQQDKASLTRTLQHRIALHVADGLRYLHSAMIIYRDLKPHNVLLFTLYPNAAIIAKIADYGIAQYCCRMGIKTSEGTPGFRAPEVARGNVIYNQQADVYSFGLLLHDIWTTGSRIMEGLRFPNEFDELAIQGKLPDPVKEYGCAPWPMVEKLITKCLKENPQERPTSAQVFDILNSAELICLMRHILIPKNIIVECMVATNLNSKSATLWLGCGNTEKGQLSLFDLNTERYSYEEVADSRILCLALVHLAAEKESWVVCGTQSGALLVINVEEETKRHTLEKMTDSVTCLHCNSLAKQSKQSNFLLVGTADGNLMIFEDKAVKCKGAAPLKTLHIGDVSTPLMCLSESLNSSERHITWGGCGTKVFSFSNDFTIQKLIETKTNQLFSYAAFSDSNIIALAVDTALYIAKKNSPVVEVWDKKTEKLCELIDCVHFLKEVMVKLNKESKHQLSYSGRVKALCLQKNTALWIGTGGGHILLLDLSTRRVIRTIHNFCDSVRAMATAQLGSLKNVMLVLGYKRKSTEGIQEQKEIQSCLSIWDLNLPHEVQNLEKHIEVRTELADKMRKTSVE

Compound: Nc1ncnc2c1ncn2[C@@H]1O[C@H](COP(=O)(O)O)[C@@H](O)[C@H]1O [AMP]
difference of Ki,e between PLK-peptide and LRRKtide reactions (LRRK2 [2]): 5 fold
Ki (LRRK2 [2]; read-out: Ki,e, LRRKtide as phosphoryl acceptor): 12 µM
Ki (LRRK2 [3]; read-out: Ki,e, PLK-peptide as phosphoryl acceptor): 2500 nM

Compound: Nc1ncnc2c1ncn2[C@@H]1O[C@H](COP(=O)(O)OP(=O)(O)OP(=O)(O)O)[C@@H](O)[C@H]1O [ATP]
KA (KATP) (LRRK2 [2]; ATP with LRRKtide as phosphoryl acceptor, global fit): 67 ± 6.4 µM
inhibition of GTPase activity (LRRK2 [1]; [4]): Inhibition of GTPase activity was detected
KA (KATP) (LRRK2 [3]; ATP with PLK-peptide as phosphoryl acceptor, global fit): 13 ± 2.9 µM

Compound: CN[C@@H]1C[C@H]2O[C@@](C)([C@@H]1OC)n1c3ccccc3c3c4c(c5c6ccccc6n2c5c31)C(=O)NC4 [staurosporine]
inhibition of GTPase activity (LRRK2 [1]; data not shown): does not inhibit GTPase activity at all
inhibition of LRRK2 kinase activity (LRRK2 [3]; kinase assay not specified, data not shown): inhibits LRRK2 kinase activity

Second part, led by results:

difference in dissociation constants, GTPase vs kinase reaction (LRRK2 [1]): 30 fold
Ki (LRRK2 [1]; 200 µM GTP): 600 ± 100 µM
Compound: Nc1ncnc2c1ncn2[C@@H]1O[C@H](COP(=O)(O)OP(=O)(O)O)[C@@H](O)[C@H]1O [ADP]
inhibition of GTPase activity (LRRK2 [1]; [4]): Inhibition of GTPase activity was detected

Ki (LRRK2 [1]; 200 µM GTP): 97 ± 16 µM
Compound: Nc1nc2c(ncn2[C@@H]2O[C@H](COP(=O)(O)OP(=O)(O)O)[C@@H](O)[C@H]2O)c(=O)[nH]1 [GDP]
effect of nucleotide on kinase activity (LRRK2 [2]): no significant activation or inhibition of kinase activity was detected

Ki (LRRK2 [1]; 200 µM GTP): 2900 ± 300 µM
Compound: Nc1nc2c(ncn2[C@@H]2O[C@H](COP(=O)(O)O)[C@@H](O)[C@H]2O)c(=O)[nH]1 [GMP]
effect of nucleotide on kinase activity (LRRK2 [2]): no significant activation or inhibition of kinase activity was detected

solvent isotope effect ^Dkcat (LRRK2 [1]; 1 mM GTP, pH 7.4, D2O molar fraction 0.86, four experiments): 0.97 ± 0.04
kcat (LRRK2 [1]; GTP hydrolysis): 0.23 ± 0.02 s⁻¹
Km (LRRK2 [1]; read-out: Km (KGTP), GTP hydrolysis): 210 ± 29 µM
Compound: Nc1nc2c(ncn2[C@@H]2O[C@H](COP(=O)(O)OP(=O)(O)OP(=O)(O)O)[C@@H](O)[C@H]2O)c(=O)[nH]1 [GTP]
effect of nucleotide on kinase activity (LRRK2 [2]): no significant activation or inhibition of kinase activity was detected
